Experiments:
[1] = Inhibition of rabbit small-intestinal Acyl coenzyme A:cholesterol acyltransferase 1; design: species or system Oryctolagus cuniculus
Method in brief: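 Source: intestinal mucosa microsomes from cholesterol-fed Japanese white rabbits. Mucosa homogenized in 40 mM phosphate pH 7.4 with 30 mM EDTA, 50 mM KCl and 0.1 M sucrose; spun 10000g for 30 min, then 105000g for 1 h, at 4 °C.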

[2] = test system: Rattus norvegicus; test: Serum total cholesterol-lowering activity in the cholesterol-fed rats expressed as the ratio of the observed reduction to the difference between the control and normal levels 100 (0.1 mg/kg po); format: functional; details: in the assay text read “1 mg/kg po” for “0.1 mg/kg po”
Method in brief: (§1)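 Male Wistar rats (8–9 weeks, 200 g, n = 6/group) on normal chow for 7 days, then a 2% cholesterol/1% cholic acid/12% coconut oil diet for 3 days. Compound in 0.5% methyl cellulose given orally once daily for 3 days at the listed dose; controls got vehicle. After a 16 h fast, aortic blood taken; serum cholesterol measured enzymatically. % change = (A−B)/(B−C)×100, with B = control and C = normal-diet rats.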

[3] = species on record: Rattus norvegicus; test: IC50 is the concentration that inhibits 50% of the enzyme activity was evaluated by measuring the ability to inhibit acetyl-LDL-induced cholesteryl ester accumulation in rat peritoneal macrophages.; format: functional
Method in brief: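 Peritoneal macrophages from nonstimulated male Wistar rats (250–300 g), 3 × 10^6 per dish in 10% FBS-DMEM, adhered 2 h at 37 °C in 5% CO2. Washed in 3% BSA-DMEM, then incubated 16 h with 25 µg/mL acetylated human LDL, [14C]oleate-BSA and compound. Lipids extracted in hexane–2-propanol with [3H]cholesteryl oleate recovery standard. Cholesteryl oleate isolated by TLC and counted; IC50 determined for ester accumulation.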

[4] = test system: Rattus norvegicus; test: Serum total cholesterol-lowering activity in the cholesterol-fed rats expressed as the ratio of the observed reduction to the difference between the control and normal levels 100 (3 mg/kg po); format: functional; method in brief: as §1
[5] = Ability to inhibit rabbit liver Acyl coenzyme A:cholesterol acyltransferase 1.; design: species or system Oryctolagus cuniculus
Method in brief: (§2)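 Liver microsomes from Japanese white rabbits, prepared in 0.154 M phosphate buffer pH 7.4 with 40 mM NaF. Assay mix: 36 μM BSA, 2 mM DTT, 0.5 mg/mL microsomes, sonicated liposomes (PC:PS:cholesterol 3:1:8, 8 mg/mL cholesterol). Compound added as 1% (v/v) DMSO solution, preincubated 3 min at 37 °C. Reaction started with 43 μM [14C]oleoyl-CoA, 10 min at 37 °C. Cholesteryl oleate radioactivity measured; IC50 determined.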

[6] = test system: Rattus norvegicus; test: Serum total cholesterol-lowering activity in the cholesterol-fed rats expressed as the ratio of the observed reduction to the difference between the control and normal levels 100. (0.3 mg/kg, po); format: functional; method in brief: as §1
[7] = test system: Rattus norvegicus; test: Serum total cholesterol-lowering activity in the cholesterol-fed rat expressed as the ratio of the observed reduction to the difference between the control and normal levels 100 (0.3 mg/kg, po); format: functional; method in brief: as §1
[8] = Ability to inhibit rabbit liver Acyl coenzyme A:cholesterol acyltransferase 1; design: species or system Oryctolagus cuniculus; method in brief: as §2
[9] = test system: Rattus norvegicus; test: Serum total cholesterol-lowering activity in the cholesterol-fed rats expressed as the ratio of the observed reduction to the difference between the control and normal levels 100 (10 mg/kg po); format: functional; method in brief: as §1
[10] = test system: Rattus norvegicus; test: Serum total cholesterol-lowering activity in the cholesterol-fed rat expressed as the ratio of the observed reduction to the difference between the control and normal levels 100 (0.1 mg/kg po); format: functional; method in brief: as §1
[11] = test system: Rattus norvegicus; test: Serum total cholesterol-lowering activity in the cholesterol-fed rats expressed as the ratio of the observed reduction to the difference between the control and normal levels 100 (0.3 mg/kg po); format: functional; method in brief: as §1
[12] = test system: Rattus norvegicus; test: Serum total cholesterol-lowering activity in the cholesterol-fed rat expressed as the ratio of the observed reduction to the difference between the control and normal levels 100 (3 mg/kg po); format: functional; method in brief: as §1

IC50 [1] | SMILES | further results
27 nM | CCCc1ccc(CCCC(C)(C)C(=O)Nc2c(OC)ccc3c2OCCC3=O)cc1 | Change [2]: -54%
540 nM | CCCCCCCCCCOc1ccc2c(c1NC(=O)c1ccc(OCCCCCCOc3ccc(Cl)cc3)cc1)OCCC2=O | 
26 nM | COc1ccc2c(c1NC(=O)c1ccc(OCCCCCCOc3ccc(Cl)cc3)cc1)OCCC2=O | IC50 [3]: 220 nM; Change [4]: -79%; IC50 [5]: 59 nM; Change [6]: -56%
400 nM | Cc1cc(C)c2c(c1NC(=O)C(C)(C)CCCCCOc1ccc(Cl)cc1)OCCC2=O | 
130 nM | CCCCCCCCCCOc1ccc2c(=O)ccoc2c1NC(=O)C(C)(C)C | 
7.5 nM | CCCCCCCCCCCCC(C)(C)C(=O)Nc1c(OC)ccc2c1OCCC2=O | 
430 nM | CCCCCCCCCCC1(C(=O)Nc2c(C)ccc3c2NCCC3=O)CCCC1 | 
180 nM | COc1ccc2c(c1NC(=O)C(C)(C)CCCCCCOc1ccc(Cl)cc1)C(=O)CCO2 | 
31 nM | CCCCCCCCC(C)(C)C(=O)Nc1c(OC)ccc2c1OCCC2=O | 
> 1000 nM | Cc1ccc2c(c1NC(=O)c1ccccc1)OCCC2=O | 
34 nM | CCCCCCCCCCC(C)(C)C(=O)Nc1c2c(cc([N+](=O)[O-])c1OC)C(=O)CCO2 | 
> 1000 nM | COc1ccc(C(=O)Nc2c(C)ccc3c2OCCC3=O)cc1 | 
150 nM | CCCCCCCCCCC(C)(C)C(=O)Nc1c(Cl)ccc2c1OCCC2=O | 
64 nM | COc1ccc2c(c1NC(=O)C(C)(C)CCCCCCOc1ccc(Cl)cc1)OCCC2=O | Change [6]: -53%; Change [11]: -53%
170 nM | CCCCCCCCCCC1(C(=O)Nc2c(C)ccc3c2OCCC3=O)CCCC1 | 
> 500 nM | Cc1ccc2c(=O)ccoc2c1NC(=O)C(C)(C)CCCCCOc1ccc(Cl)cc1 | 
> 1000 nM | Cc1ccc2c(c1NC(=O)C(C)(C)Cc1ccccc1)OCCC2=O | 
17 nM | COc1ccc2c(c1NC(=O)C(C)(C)CCCc1ccc(CC(C)C)cc1)OCCC2=O | 
14 nM | CCCCCCCCCCC(C)(C)C(=O)Nc1c(OCCC)ccc2c1OCCC2=O | 
180 nM | CCCCCCCCCCC(C)(C)C(=O)Nc1c(OC)ccc2c1OCCC2 | 
77 nM | CCCCCCCCCCC(C)(C)C(=O)Nc1c(OC)ccc2c(=O)ccoc12 | 

Continued, molecule first:

SMILES | IC50 [1] | further results
Cc1ccc2c(c1NC(=O)C(C)(C)CCCCOc1ccc(Cl)cc1)OCCC2=O | 510 nM | 
CCCCCCCCCCC(C)(C)C(=O)Nc1c(C)ccc2c1OCCC2=O | 210 nM | 
CCCCCCCCCCOc1ccc(C(=O)Nc2c(OC)ccc3c2OCCC3=O)cc1 | 12 nM | 
CCCCCCCCCCC(C)(C)C(=O)Nc1c2c(cc(N(C)C)c1OC)C(=O)CCO2 | > 200 nM | 
CCCCCCOc1ccc(CCCC(C)(C)C(=O)Nc2c(OC)ccc3c2OCCC3=O)cc1 | 16 nM | Change [4]: -65%
CCCCCCCCCCOc1cc(C)c(C(=O)Nc2c(OC)ccc3c2OCCC3=O)c(C)c1 | > 200 nM | 
CCCCCCCCCCOc1ccc2c(c1NC(=O)C(C)(C)CCCCCCOc1ccc(Cl)cc1)OCCC2=O | 140 nM | 
CC(C)(C)C(=O)Nc1c(OCCCCCCc2ccccc2)ccc2c1OCCC2=O | 24 nM | 
CCCOCCCCCCC(C)(C)C(=O)Nc1c(OC)ccc2c1OCCC2=O | 30 nM | 
CCCCCCCCCCOc1ccc2c(c1NC(=O)C(C)(C)C)OCCC2=O | 14 nM | IC50 [3]: 130 nM; Change [7]: -45%; IC50 [8]: 22 nM
CCCCCCCCCCOc1ccc(C(=O)Nc2c(OCCCCCCCCCC)ccc3c2OCCC3=O)cc1 | > 100 nM | 
Cc1ccc2c(c1NC(=O)C(C)(C)CCCCCOc1ccc(Cl)cc1)OCCC2=O | 470 nM | Change [9]: -53%
CCCCCCCCCCC(C)(C)C(=O)Nc1c(OC)ccc2c1OCCC2=O | 13 nM | IC50 [3]: 160 nM; Change [7]: -66%; IC50 [8]: 16 nM; Change [10]: -61%
CCCCCCCCCCOc1ccc2c(c1NC(C)=O)OCCC2=O | 300 nM | 
CCCCCCCCCCC(C)(C)C(=O)Nc1c(OC)cc(OC)cc1OC [CL-976] | 140 nM | IC50 [3]: 3800 nM; Change [12]: -50%; IC50 [8]: 149 nM
COc1ccc2c(c1NC(=O)C(C)(C)CCCCCCc1ccccc1)OCCC2=O | 44 nM | 
CCCCCCCCCCOc1ccc2c(c1NC(=O)C(C)(C)CCCCCCCCCC)OCCC2=O | 850 nM | 
COc1ccc(OCCCCOc2ccc3c(c2NC(=O)C(C)(C)C)OCCC3=O)cc1 | 43 nM | 
CCCCCCCCCCC(C)(C)C(=O)Nc1c(OC)ccc2c(=O)cc(CC)oc12 | 780 nM | 
COc1ccc2c(c1NC(=O)c1ccc(OCCCCCCOCC(C)C)cc1)OCCC2=O | 40 nM | 
COc1ccc2c(c1NC(=O)C(C)(C)CCCCCCOCC(C)C)OCCC2=O | 26 nM | 
CCCCCCCCCCC(C)(C)C(=O)Nc1c(OC)c(NC)cc2c1OCCC2=O | 49 nM | 

Source: ChEMBL document CHEMBL1128510, “Potent inhibitors of acyl-CoA:cholesterol acyltransferase. Structure-activity relationships of novel N-(4-oxochroman-8-yl)amides” (J Med Chem, 1995)
